From ChEMBL document CHEMBL1955770, “Inhibition of S/G2 phase CDK4 reduces mitotic fidelity” (J Biol Chem, 2006)
Activity calls are given as the source filed them. No cut-off for these calls is given here.

Assays:
HeLa [1] = test: Cell cycle arrest in human HeLa cells assessed as accumulation at G1 phase at 2 uM treated 4 hr and measured 12 hr post double thymidine-synchrony release using propidium iodide staining by FACS analysis (reference value: 81 %); type: functional
Insulin receptor = Insulin receptor (Homo sapiens, UniProt P06213); test: Inhibition of insulin receptor using fluorescent substrate by IMAP assay
Chain of Insulin receptor (P06213 28-758 limits assumed): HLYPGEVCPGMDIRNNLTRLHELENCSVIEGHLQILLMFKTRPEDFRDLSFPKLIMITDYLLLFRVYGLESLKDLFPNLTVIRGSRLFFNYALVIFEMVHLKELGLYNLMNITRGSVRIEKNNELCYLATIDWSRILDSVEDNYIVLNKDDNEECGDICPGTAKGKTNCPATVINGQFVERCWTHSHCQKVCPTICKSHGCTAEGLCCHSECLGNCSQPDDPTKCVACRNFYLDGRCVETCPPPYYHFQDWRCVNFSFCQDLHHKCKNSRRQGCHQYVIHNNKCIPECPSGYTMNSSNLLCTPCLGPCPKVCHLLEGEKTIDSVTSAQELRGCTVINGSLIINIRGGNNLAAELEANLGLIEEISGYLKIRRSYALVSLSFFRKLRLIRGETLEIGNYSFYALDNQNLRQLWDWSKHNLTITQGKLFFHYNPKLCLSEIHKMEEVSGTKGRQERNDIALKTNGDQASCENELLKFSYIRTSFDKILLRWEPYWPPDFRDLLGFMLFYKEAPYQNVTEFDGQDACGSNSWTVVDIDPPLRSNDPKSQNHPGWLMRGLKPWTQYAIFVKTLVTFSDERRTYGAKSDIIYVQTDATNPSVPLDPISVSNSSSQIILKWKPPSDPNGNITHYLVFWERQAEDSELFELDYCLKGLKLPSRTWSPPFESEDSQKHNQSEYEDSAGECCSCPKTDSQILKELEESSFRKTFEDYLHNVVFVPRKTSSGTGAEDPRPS
Chain of Insulin receptor (P06213 763-1382 limits assumed): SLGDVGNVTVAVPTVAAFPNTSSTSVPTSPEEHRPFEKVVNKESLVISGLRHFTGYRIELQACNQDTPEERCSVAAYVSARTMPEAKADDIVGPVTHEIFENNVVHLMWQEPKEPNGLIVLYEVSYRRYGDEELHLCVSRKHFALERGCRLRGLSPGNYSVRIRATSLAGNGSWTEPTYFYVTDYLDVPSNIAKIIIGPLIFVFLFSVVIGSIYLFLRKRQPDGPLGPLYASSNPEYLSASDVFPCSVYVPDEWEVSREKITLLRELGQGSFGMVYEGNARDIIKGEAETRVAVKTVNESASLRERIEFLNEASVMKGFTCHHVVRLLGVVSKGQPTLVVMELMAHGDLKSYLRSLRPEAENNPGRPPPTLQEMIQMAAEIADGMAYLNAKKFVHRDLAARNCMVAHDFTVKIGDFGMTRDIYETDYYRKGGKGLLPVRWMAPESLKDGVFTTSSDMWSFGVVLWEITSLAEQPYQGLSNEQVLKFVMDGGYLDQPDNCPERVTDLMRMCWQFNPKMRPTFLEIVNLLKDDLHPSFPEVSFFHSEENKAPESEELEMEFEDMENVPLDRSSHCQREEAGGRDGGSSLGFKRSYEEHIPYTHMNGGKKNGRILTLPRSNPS
Procedure, shortened: (§1)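 Run in-house using IMAP: phosphorylated fluorescent peptide substrate binds preferentially to immobilized metal beads, which quantifies kinase activity. ATP at 3× the Km of each enzyme.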

A2058 [2] = test: Cell cycle arrest in human A2058 cells assessed as accumulation at G2/M phase at 2 uM treated 1 hr and measured 10 hr post double hydroxyurea-synchrony release using propidium iodide staining by FACS analysis (reference value: 65 %); type: functional
HeLa [3] = test: Induction of abberent mitosis in human HeLa cells expressing GFP-H2B assessed as normal survivin staining cells at 2 uM by immunofluorescence method (reference value: 7%); type: functional
HeLa [4] = test: Cell cycle arrest at G2 phase in human HeLa cells at 2 uM treated 8 hr and measured 12 hr post-synchrony release using Propidium iodide staining by FACS analysis in presence of p38 MAPK inhibitor SB203580; type: functional, cell-based
[5] = Inhibition of AKT using fluorescent substrate by IMAP assay; procedure, shortened: as §1
[6] = target: Cyclin-dependent kinase 4 (Homo sapiens) (UniProt P11802); test: Inhibition of CDK4-mediated Rb phosphorylation at ser 795 in human HCT116 cells at IC50 after 4 hrs by immunoblot analysis; type: cell-based; conditions: HCT-116
Chain of Cyclin-dependent kinase 4 (Homo sapiens) (P11802 whole entry): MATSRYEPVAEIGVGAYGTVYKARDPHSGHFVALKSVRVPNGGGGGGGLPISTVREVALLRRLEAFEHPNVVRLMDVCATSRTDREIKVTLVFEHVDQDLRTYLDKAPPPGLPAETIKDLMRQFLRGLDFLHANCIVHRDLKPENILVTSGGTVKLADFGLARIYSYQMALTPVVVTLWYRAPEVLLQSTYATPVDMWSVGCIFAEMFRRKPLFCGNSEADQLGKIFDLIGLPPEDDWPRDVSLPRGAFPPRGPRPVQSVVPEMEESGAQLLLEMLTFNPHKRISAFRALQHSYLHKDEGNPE
Procedure, shortened: (§2)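 Asynchronous HCT-116 cells (DMEM, 3 mM HEPES, 10% serum, 37 °C, 5% CO₂) were given increasing inhibitor doses for 4 or 24 h. Lysis in NETN with phosphatase and protease inhibitors, then SDS-PAGE, nitrocellulose transfer and immunoblot for phospho-Rb (Ser-795) with HRP secondary and chemiluminescence.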

[7] = target: Tyrosine-protein kinase Lck (Homo sapiens, UniProt P06239); test: Inhibition of Lck using fluorescent substrate by IMAP assay; procedure, shortened: as §1
Chain of Tyrosine-protein kinase Lck (P06239 whole entry): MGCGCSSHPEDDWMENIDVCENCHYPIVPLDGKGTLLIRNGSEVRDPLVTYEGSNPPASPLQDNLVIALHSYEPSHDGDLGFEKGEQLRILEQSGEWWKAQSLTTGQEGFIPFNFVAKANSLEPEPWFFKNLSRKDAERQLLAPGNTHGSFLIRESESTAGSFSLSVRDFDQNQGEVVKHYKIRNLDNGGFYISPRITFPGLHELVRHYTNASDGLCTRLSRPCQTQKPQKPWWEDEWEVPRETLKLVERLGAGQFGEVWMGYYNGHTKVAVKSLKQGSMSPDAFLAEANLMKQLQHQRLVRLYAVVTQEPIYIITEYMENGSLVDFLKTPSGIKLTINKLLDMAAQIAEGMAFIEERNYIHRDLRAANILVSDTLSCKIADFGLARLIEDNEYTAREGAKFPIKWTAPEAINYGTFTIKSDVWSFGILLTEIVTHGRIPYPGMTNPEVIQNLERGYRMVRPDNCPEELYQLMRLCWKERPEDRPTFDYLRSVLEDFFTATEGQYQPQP

[8] = target: Cyclin-dependent kinase 4 (Homo sapiens) (UniProt P11802); test: Inhibition of CDK4-mediated Rb phosphorylation at ser 795 in human HCT116 cells at 3 times IC90 after 24 hrs by immunoblot analysis; type: cell-based; conditions: HCT-116; procedure, shortened: as §2
[9] = Cell cycle arrest in Rb-competent human SK-MEL-13 cells assessed as accumulation at sub-diploid phase at 2 uM after 24 hrs by FACS analysis; type: functional
Procedure, shortened: (§3)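 Ethanol-fixed cells stained with propidium iodide/RNase A, DNA content read by FACS, phase and sub-diploid fractions calculated with ModFit.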

HeLa [10] = test: Cell cycle arrest in human HeLa cells assessed as time delay in progression through G2/M phase at 4 uM treated within 4 hr post double thymidine-synchrony release using propidium iodide staining by FACS analysis; type: functional
Procedure, shortened: (§4)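 Cells harvested at set times post-release, fixed in 70% ethanol, stained with 5 μg/ml propidium iodide plus 0.5 mg/ml RNase A, and analysed by flow cytometry. Cell-cycle phase fractions calculated by ModFit.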

COLO 205 = test: Antiproliferative activity against human COLO205 cells assessed as inhibition of S phase after 48 hrs by MTT assay; type: functional, cell-based; conditions: COLO 205, 48 h
Procedure, shortened: (§5)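 Cells grown in DMEM with 3 mM HEPES and 10% Serum Supreme at 37 °C, 5% CO2. Proliferation read by MTT assay 48 h after drug addition; IC50 given as mean of two separate determinations, each in duplicate.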

HCT-116 [11] = test: Cell cycle arrest in Rb-competent human HCT116 cells assessed as […] at IC90 after 24 hrs using BrdUrd staining by FACS analysis (Rvb =38 %); type: functional
HeLa [12] = test: Cell cycle arrest at G2 phase in human HeLa cells at 2 uM treated 8 hr and measured 12 hr post-synchrony release using Propidium iodide staining by FACS analysis in presence of ATM/ATR signaling inhibitor caffiene; type: functional, cell-based
HeLa [13] = test: Cell cycle arrest in synchronized human HeLa cells assessed as time required to reach anaphase/telophase at 2 uM by time-lapse microscopy (reference value: 78+/-51 mins); type: functional
A2058 [14] = test: Cell cycle arrest in human A2058 cells assessed as accumulation at S phase at 2 uM treated 1 hr and measured 8 hr post double hydroxyurea-synchrony release using propidium iodide staining by FACS analysis (reference value: 52 %); type: functional
RKO = test: Toxicity in human RKO cells at 8 uM by MTT assay; type: cell-based
A2058 [15] = test: Cell cycle arrest in human A2058 cells assessed as accumulation at G1 phase at 2 uM treated 1 hr and measured 10 hr post double hydroxyurea-synchrony release using propidium iodide staining by FACS analysis; type: functional
HeLa [16] = test: Cell cycle arrest in Rb-deficient human HeLa cells assessed as accumulation at G1 phase at 2 uM after 24 hrs by FACS analysis; type: functional; procedure, shortened: as §3
HeLa [17] = test: Cell cycle arrest in human HeLa cells assessed as accumulation at S phase at 2 uM treated 4 hr and measured 10 hr post double thymidine-synchrony release using propidium iodide staining by FACS analysis (reference value: 1 %); type: functional; procedure, shortened: as §4
[18] = target: Cyclin-dependent kinase 4 (Homo sapiens) (UniProt P11802); test: Inhibition of CDK4-mediated Rb phosphorylation at ser 795 in human HCT116 cells at IC50 after 24 hrs by immunoblot analysis; type: cell-based; conditions: HCT-116; procedure, shortened: as §2
HeLa [19] = test: Cell cycle arrest at G2 phase in human HeLa cells assessed as decrease in Cyclin A-CDK2 level at 2 uM treated at early S phase measured after 6-14 hr post thymidine-synchrony release by immunoblot method relative to untreated control; type: functional, cell-based
[20] = target: Cyclin-dependent kinase 4 (Homo sapiens) (UniProt P11802); test: Inhibition of CDK4-mediated Rb phosphorylation at ser 795 in human HCT116 cells at IC90 after 4 hrs by immunoblot analysis; type: cell-based; conditions: HCT-116; procedure, shortened: as §2
HeLa [21] = test: Cell cycle arrest in human HeLa cells assessed as accumulation at G2/M phase at 2 uM treated 4 hr and measured 10 hr post double thymidine-synchrony release using propidium iodide staining by FACS analysis (reference value: 31 %); type: functional; procedure, shortened: as §4
HeLa [22] = test: Cell cycle arrest in human HeLa cells assessed as accumulation at G2/M phase at 2 uM treated 4 hr and measured 8 hr post double thymidine-synchrony release using propidium iodide staining by FACS analysis (reference value: 86 %); type: functional; procedure, shortened: as §4
HeLa [23] = test: Cell cycle arrest in human HeLa cells assessed as time delay in progression through mitosis at 2 uM treated 2 hr post double thymidine-synchrony release using propidium iodide staining by FACS analysis; type: functional; procedure, shortened: as §4
[24] = target: Cyclin-dependent kinase 4/cyclin D1 (Homo sapiens, UniProt P11802); test: Inhibition of human GST-tagged CDK4-cyclin D1 using his-tagged Rb as substrate after 30 mins by scintillation counting method; type: protein-complex assay
Chain of Cyclin-dependent kinase 4/cyclin D1 (P11802 whole entry): as the sequence (P11802 whole entry) above
Chain of Cyclin-dependent kinase 4/cyclin D1 (P24385 whole entry, further chain): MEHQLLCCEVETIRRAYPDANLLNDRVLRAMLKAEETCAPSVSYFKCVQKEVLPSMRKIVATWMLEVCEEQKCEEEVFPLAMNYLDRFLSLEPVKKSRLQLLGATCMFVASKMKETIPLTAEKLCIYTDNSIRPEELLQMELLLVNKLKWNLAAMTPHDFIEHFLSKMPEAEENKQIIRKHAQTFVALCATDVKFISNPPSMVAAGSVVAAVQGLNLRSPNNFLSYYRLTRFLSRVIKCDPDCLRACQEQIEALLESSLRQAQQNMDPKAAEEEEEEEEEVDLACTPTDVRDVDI

HeLa [25] = test: Cell cycle arrest in human HeLa cells assessed as accumulation at G1 phase at 2 uM treated 6 hr and measured 12 hr post double thymidine-synchrony release using propidium iodide staining by FACS analysis (reference value: 81 %); type: functional
HeLa [26] = test: Cell cycle arrest in synchronized human HeLa cells assessed as large multinuclear cell formation at 2 uM by time-lapse microscopy; type: functional, cell-based
HCT-116 [27] = test: Antiproliferative activity against human HCT116 cells assessed as inhibition of S phase after 48 hrs by MTT assay; type: functional, cell-based; conditions: HCT-116, 48 h; procedure, shortened: as §5

| SMILES | Activity (HeLa [1]) [%] | IC50 (Insulin receptor) [nM] | Activity (A2058 [2]) [%] | Activity (HeLa [3]) [%] | Activity (HeLa [4]) | IC50 [5] [nM] | inhibition [6] | IC50 [7] [nM] | inhibition [8] | Activity [9] [%] | Time (HeLa [10]) [h] | IC50 (COLO 205) [nM] | Activity (HCT-116 [11]) [%] | Activity (HeLa [12]) | Time (HeLa [13]) [min] | Activity (A2058 [14]) [%] | Activity (RKO) | Activity (A2058 [15]) [%] | Activity (HeLa [16]) [%] | Activity (HeLa [17]) [%] | other results |
| --- | --- | --- | --- | --- | --- | --- | --- | --- | --- | --- | --- | --- | --- | --- | --- | --- | --- | --- | --- | --- | --- |
| CN1CCN(c2ccc(Nc3nc(N)c(C(=O)c4ccc5c(c4)OCCO5)s3)cc2)CC1 | 36 | 71000 | 57 | 23 | Active | > 200000 | Active | > 100000 | Active | 9 | >4 | 2040 | 11 | Active | 152 | 23 | Toxic | 7 | 49 | 0 | inhibition [18]: Active; Activity (HeLa [19]): Active; inhibition [20]: Active; Activity (HeLa [21]): 88%; Activity (HeLa [22]): 91%; Time (HeLa [23]): 4 h; IC50 [24]: 20 nM; Activity (HeLa [25]): 73%; Activity (HeLa [26]): Active; IC50 (HCT-116 [27]): 3850 nM |
| COc1cccc(C(=O)c2sc(Nc3ccc(N4CCN(C(C)C)CC4)cc3)nc2N)c1 | 36 | 24000 | 57 | 23 | Active | > 200000 | Active | > 100000 | Active | 9 | >4 | 560 | 11 | Active | 152 | 23 | Toxic | 7 | 49 | 0 | inhibition [18]: Active; Activity (HeLa [19]): Active; inhibition [20]: Active; Activity (HeLa [21]): 88%; Activity (HeLa [22]): 91%; Time (HeLa [23]): 4 h; IC50 [24]: 20 nM; Activity (HeLa [25]): 73%; Activity (HeLa [26]): Active; IC50 (HCT-116 [27]): 1100 nM |
